The source made the active and inactive calls. The calls are words filed in the database; no cut-off is given here.
Experiments:
[1] = target: T1, NAD-dependent protein deacetylase sirtuin-1 (Homo sapiens) (UniProt Q96EB6); assay: Inhibition of SIRT1 in human U373 cells assessed as increase of histone H4 acetylation at 2.5 uM after 8 hrs by Western blotting method relative to control; type: cell-based
T1 sequence (whole entry): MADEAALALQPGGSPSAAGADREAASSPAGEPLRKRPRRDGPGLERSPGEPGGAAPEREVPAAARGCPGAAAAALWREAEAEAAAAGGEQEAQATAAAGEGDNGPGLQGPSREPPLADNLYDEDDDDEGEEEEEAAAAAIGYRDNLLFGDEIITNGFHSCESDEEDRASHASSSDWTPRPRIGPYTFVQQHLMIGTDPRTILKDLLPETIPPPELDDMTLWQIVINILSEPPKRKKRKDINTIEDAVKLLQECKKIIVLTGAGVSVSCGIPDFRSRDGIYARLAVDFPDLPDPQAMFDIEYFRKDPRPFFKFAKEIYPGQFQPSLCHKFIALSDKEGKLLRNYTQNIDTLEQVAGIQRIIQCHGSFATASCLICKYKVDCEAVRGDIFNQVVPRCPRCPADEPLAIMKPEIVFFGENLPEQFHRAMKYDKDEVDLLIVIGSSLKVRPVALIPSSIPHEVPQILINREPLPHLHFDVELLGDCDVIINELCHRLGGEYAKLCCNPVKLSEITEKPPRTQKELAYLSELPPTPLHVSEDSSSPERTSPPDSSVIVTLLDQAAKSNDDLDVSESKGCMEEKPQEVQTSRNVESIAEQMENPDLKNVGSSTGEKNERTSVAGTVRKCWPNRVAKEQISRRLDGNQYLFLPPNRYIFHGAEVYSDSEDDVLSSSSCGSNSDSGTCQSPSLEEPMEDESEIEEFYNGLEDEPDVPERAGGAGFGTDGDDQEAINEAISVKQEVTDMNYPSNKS

[2] = system: A549; assay: Growth inhibition of human A549 cells after 48 hrs by SRB assay; type: functional; details: A549, 48 h
[3] = system: PC-3; assay: Growth inhibition of human PC3 cells after 48 hrs by SRB assay; type: functional; details: PC-3, 48 h
[4] = system: COLO 205; assay: Growth inhibition of human COLO205 cells after 48 hrs by SRB assay; type: functional; details: COLO 205, 48 h
[5] = system: NCI-H23; assay: Growth inhibition of human NCI-H23 cells after 48 hrs by SRB assay; type: functional; details: NCI-H23, 48 h
[6] = target: T1, NAD-dependent protein deacetylase sirtuin-1 (Homo sapiens); assay: Inhibition of SIRT1 in human Hs683 cells assessed as increase of histone H3K56 acetylation at 10 to 25 after 8 to 24 hrs by Western blotting method; type: cell-based
Method in brief: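 Cells treated with the compound, then histone H3K56 acetylation assessed by Western blot on histone extracts; histone H1 or Coomassie staining as loading control.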

[7] = target: T1, NAD-dependent protein deacetylase sirtuin-1 (Homo sapiens); assay: Inhibition of SIRT1 in human Hs683 cells assessed as increase of histone H4 acetylation at 10 uM after 8 hrs by Western blotting method relative to control; type: cell-based
[8] = target: T2, NAD-dependent protein deacetylase sirtuin-2 (Homo sapiens, UniProt Q8IXJ6); assay: Inhibition of N-terminal His-tagged recombinant human SIRT-2 expressed in Escherichia coli using Fluor-de-Lys-SIRT1 as substrate after 15 mins by fluorescence assay
T2 sequence (Q8IXJ6 whole entry): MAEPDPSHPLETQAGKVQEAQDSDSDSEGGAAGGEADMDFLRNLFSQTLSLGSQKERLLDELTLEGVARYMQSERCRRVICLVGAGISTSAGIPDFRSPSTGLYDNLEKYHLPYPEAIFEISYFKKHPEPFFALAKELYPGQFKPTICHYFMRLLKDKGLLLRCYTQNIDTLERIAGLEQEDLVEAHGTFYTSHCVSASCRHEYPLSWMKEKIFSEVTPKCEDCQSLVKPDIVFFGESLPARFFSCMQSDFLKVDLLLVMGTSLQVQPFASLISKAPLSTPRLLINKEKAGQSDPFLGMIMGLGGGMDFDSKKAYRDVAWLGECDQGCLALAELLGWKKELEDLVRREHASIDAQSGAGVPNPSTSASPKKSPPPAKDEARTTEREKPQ

[9] = system: Hs 683; assay: Cytostatic activity against human Hs683 cells at 10 uM after 72 hrs by quantitative videomicroscopy relative to control; type: functional
Method in brief: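 Cells were grown in 25 cm2 flasks, and phase-contrast images were recorded every 4 min over 72 h, in triplicate. Global growth is cell count on the last image divided by cell count on the first, at 24, 48 and 72 h. The GGR index is treated GG divided by control GG.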

[10] = system: Hs 683; assay: Antitumor activity against CM-Dil fluorescent dye labeled human Hs683 cells xenografted in zebrafish embryo at 5 to 10 uM preincubated with tumor for 30 hrs followed by tumor implantation in zebra fish yolk sac measured after 72 hrs by fluorescence microscopy; type: functional, cell-based
Method in brief: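 Cells were pretreated in vitro at 5 or 10 μM for 30 or 36 h and labeled with CM-DiI 2 h before injection. Then 100–200 cells were injected into the yolk sac of wild-type zebrafish 48 h post-fertilization, anesthetized in 0.02% tricaine. Embryos were kept 72 h at 28.5 °C in Danieau solution with 0.003% phenylthiourea, and fluorescence was quantified in eight fish per condition.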

[11] = target: Histone deacetylase 2 (Homo sapiens) (UniProt Q92769); assay: Inhibition of His-tagged recombinant full length human HDAC2 expressed in baculovirus infected insect cells at 0.1 to 100 uM using Fluor-de-Lys-SIRT1 as substrate after 15 mins by fluorescence assay
[12] = system: SW-620; assay: Growth inhibition of human SW620 cells after 48 hrs by SRB assay; type: functional; details: SW-620, 48 h
[13] = target: T1, NAD-dependent protein deacetylase sirtuin-1 (Homo sapiens); assay: Inhibition of SIRT1 in human Hs683 cells assessed as increase of histone H4 acetylation at 2.5 uM after 8 hrs by Western blotting method relative to control; type: cell-based
[14] = target: Polyamine deacetylase HDAC10 (Homo sapiens) (UniProt Q969S8); assay: Inhibition of C-terminal His-tagged recombinant human HDAC10 expressed in baculovirus infected insect Sf9 cells at 0.1 to 100 uM using Fluor-de-Lys-SIRT1 as substrate after 15 mins by fluorescence assay
[15] = system: MOLT-4; assay: Growth inhibition of human MOLT4 cells after 48 hrs by SRB assay; type: functional; details: MOLT-4, 48 h
[16] = system: OVCAR-4; assay: Growth inhibition of human OVCAR4 cells after 48 hrs by SRB assay; type: functional; details: OVCAR-4, 48 h
[17] = system: Hs 683; assay: Induction of senescence in human Hs683 cells at 5 uM after 6 days by beta-galactosidase assay (reference value: 0.2%); type: functional
Method in brief: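 Cells were kept 6 days in medium containing 5 μM compound or DMSO vehicle, then stained for senescence-associated β-galactosidase activity. Blue-stained cells were counted and expressed as a percentage of total cells counted. Two independent experiments.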

[18] = system: IGROV-1; assay: Growth inhibition of human IGROV1 cells after 48 hrs by SRB assay; type: functional; details: IGROV-1, 48 h
[19] = target: T1, NAD-dependent protein deacetylase sirtuin-1 (Homo sapiens); assay: Inhibition of SIRT1 in human Hs683 cells assessed as increase of histone H4 acetylation at 1 uM after 8 hrs by Western blotting method relative to control; type: cell-based
[20] = system: NCI/ADR-RES; assay: Growth inhibition of human NCI-ADR-RES cells after 48 hrs by SRB assay; type: functional

Polyamine deacetylase HDAC10 (Homo sapiens), sequence (Q969S8 whole entry): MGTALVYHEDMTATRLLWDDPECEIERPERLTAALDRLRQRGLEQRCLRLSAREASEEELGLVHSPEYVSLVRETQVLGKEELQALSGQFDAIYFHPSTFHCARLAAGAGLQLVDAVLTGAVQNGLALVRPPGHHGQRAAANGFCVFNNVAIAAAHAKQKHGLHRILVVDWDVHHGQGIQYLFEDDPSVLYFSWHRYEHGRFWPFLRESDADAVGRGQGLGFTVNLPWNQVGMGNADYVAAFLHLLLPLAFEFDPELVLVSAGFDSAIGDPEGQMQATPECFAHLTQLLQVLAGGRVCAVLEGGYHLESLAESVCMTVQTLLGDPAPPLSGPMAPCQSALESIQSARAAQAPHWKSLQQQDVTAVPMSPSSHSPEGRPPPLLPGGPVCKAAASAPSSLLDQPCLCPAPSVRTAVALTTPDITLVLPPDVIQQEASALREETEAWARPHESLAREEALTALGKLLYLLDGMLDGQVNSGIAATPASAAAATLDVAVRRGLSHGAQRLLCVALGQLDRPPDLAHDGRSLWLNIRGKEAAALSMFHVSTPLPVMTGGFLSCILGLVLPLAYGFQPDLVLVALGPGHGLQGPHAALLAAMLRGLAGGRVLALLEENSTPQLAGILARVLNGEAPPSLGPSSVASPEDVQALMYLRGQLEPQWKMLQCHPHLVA
Histone deacetylase 2 (Homo sapiens), sequence (Q92769 whole entry): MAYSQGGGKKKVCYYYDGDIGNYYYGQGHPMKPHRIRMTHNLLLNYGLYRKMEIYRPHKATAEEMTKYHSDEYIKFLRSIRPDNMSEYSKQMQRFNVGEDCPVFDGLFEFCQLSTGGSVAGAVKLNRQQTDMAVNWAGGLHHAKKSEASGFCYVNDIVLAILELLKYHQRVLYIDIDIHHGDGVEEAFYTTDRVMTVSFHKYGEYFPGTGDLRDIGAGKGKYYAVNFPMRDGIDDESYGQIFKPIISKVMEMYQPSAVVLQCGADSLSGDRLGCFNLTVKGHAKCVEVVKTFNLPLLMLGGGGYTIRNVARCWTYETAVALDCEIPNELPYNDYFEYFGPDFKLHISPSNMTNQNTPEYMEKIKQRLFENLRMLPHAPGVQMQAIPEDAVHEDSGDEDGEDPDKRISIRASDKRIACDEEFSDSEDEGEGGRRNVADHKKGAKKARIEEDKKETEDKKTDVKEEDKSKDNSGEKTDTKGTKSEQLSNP

For `CC(C)(C)OC(=O)Nc1ccc2c(c1)C(NC(=O)Nc1cccc(C#N)c1)CC(C)(C)O2` (stereo not given), the fold change (FC) [1] was 1, the GI50 [2] was 2.75 µM and the GI50 [3] was 0.759 µM. The GI50 [4] was 3.55 µM, the GI50 [5] was 1.12 µM and the inhibition [6] was “Active”. For the same compound, the fold change (FC) [7] was 12, the IC50 [8] was 4.2 µM and the Activity [9] was “>=50%”. The Activity [10] was “Active”, the inhibition [11] was “inactive” and the GI50 [12] was 3.8 µM. For the same compound, the fold change (FC) [13] was 1.9, the inhibition [14] was “inactive” and the GI50 [15] was 2.09 µM. It also gave a GI50 [16] of 1.78 µM, an Activity [17] of 0.5% and a GI50 [18] of 6.31 µM. The fold change (FC) [19] was 1.3 and the GI50 [20] was 3.09 µM.
